The list is not random: actives were taken first. Their share in the collection is about 1.4%.
Tn7 DDE FP: inhibitors of Tn7 peptide binding to human fibrin DD(E). P02675. FP displacement of FITC-Tn7 peptide from fibrin DD(E); 0% = median of compound wells per plate. inhibition, % at 8.3 µM. actives 0.13% (n = 370,000). AID 720508;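 active means inhibition above the mean of compounds falling within the control limits plus 3 SD of them, cut at about 14% in these data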
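Assay system: Human fibrin DD(E) protein | Medium: Tris buffer with calcium and detergent, pH 7.8 | Reagent: 0.1 µM fluorescent Tn7 | Compound dosing: Single point at 8.3 µM | Times: 10 min preincubation, 3 h with tracer, room temperature | Detection: Fluorescence polarization of the labelled Tn7 tracer | Controls: Aha-Tn7 high control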
MT1-MMP act inh: blocks activation of human MT1-MMP. HT1080 RFP-PRO-GFP cells, GFP/RFP ratio fluorescence, overnight; percent of plate control window, DMSO zero. actives 0.061% (n = 360,000). AID 651647. GFP/RFP ratio change, % at 20 µM;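 active means GFP/RFP ratio change of at least 30% with cell ATP level not reduced by more than half and red fluorescence within 50% of control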
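Assay system: HT1080 RFP-PRO-GFP cells. Benchmarks: DMSO vehicle wells and RFP-L50D-GFP reporter cell wells. Times: overnight cell settling, then overnight compound exposure, 37 °C, 5% CO2. Compound: 20 µM single dose, 1% DMSO. Read-out basis: GFP/RFP fluorescence ratio.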
DAGLB inhibitor: blocks human DAGLB lipase activity; Q8NCG7; inhibition, % at 5.17 µM; actives 0.059% (n = 340,000); AID 504411; HEK293T DAGLB membrane lysate, EnzChek fluorogenic substrate; in the data active means inhibition above about 34%
Target sequence (Q8NCG7 whole entry, looked up): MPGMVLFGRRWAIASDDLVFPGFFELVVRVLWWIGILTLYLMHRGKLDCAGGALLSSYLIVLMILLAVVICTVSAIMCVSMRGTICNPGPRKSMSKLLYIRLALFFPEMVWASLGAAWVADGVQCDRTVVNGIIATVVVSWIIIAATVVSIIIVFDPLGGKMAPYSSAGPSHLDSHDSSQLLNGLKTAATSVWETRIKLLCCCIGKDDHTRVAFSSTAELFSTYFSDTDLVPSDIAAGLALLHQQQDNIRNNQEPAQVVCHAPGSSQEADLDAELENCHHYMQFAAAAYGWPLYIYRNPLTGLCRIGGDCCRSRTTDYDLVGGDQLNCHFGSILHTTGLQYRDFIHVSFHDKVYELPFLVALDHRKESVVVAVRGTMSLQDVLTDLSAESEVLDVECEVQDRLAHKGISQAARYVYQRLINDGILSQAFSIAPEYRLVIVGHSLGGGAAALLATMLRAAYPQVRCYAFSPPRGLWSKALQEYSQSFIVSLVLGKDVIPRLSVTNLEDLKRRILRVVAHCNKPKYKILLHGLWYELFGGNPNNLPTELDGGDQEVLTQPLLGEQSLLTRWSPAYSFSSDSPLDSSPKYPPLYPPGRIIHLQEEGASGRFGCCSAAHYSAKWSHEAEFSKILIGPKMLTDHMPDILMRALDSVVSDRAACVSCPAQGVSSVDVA
H9c2 protect: modulators protecting cardiomyocytes from myocardial damage; actives 0.63% (n = 360,000); protection from H2O2 cell death, % at 20 µM; H9c2 cardiomyocytes, H2O2 injury protection, ATPLite, 2 h;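 active means compounds giving at least 50% protection of heart cells from peroxide-induced death in the single-dose screen, raw or plate-pattern-corrected value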
Tn6 DDE FP: inhibitors of Tn6 peptide binding to human fibrin DD(E) | AID 720509 | inhibition, % at 8.3 µM | actives 0.21% (n = 370,000) | Fibrin DD(E) TRITC-Tn6 fluorescence polarization displacement;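 active means inhibition above a per-campaign cutoff: mean of compounds within control limits plus 3 SD, cut at about 15% in these data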
H9c2 TAG inh: triacylglycerol accumulation inhibition. actives 0.66% (n = 230,000). H9c2 cells, Nile Red lipid (TAG) fluorescence; cells loaded with 200 µM oleic acid. AID 651582. inhibition, % at 12.5 µM;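 active means pattern-corrected inhibition of lipid staining of at least 50% with the nuclear-stain viability signal not falling by more than 50%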
H9c2 TAG conf: triacylglycerol accumulation inhibition, confirmation | actives 71% (n = 990) | H9c2 lipid accumulation, Nile Red fluorescence; cells loaded with 200 µM oleic acid | inhibition, % at 12.5 µM | AID 651629 | shares compounds with H9c2 TAG inh;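 active means mean inhibition across replicates of 40% or more; inactive means mean inhibition below 40%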
MT1-MMP act val: blocks activation of human MT1-MMP in validation testing. shares compounds with MT1-MMP act inh. HT1080 RFP-PRO-GFP cells, GFP and RFP fluorescence ratio, overnight. inhibition, % at 20 µM. actives 10% (n = 200). AID 652235;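 active means inhibition of at least 50% in the primary cell screen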
DDE Tn7 confirm: DD(E)-Tn7 binding inhibition, FP confirmation. shares compounds with Tn7 DDE FP. FP displacement of TRITC-Tn7 peptide from DD(E); 0% set at plate's compound-well median. inhibition, % at 8.3 µM. actives 5% (n = 460);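 active means inhibition above the campaign cutoff, the mean of compounds within control limits plus 3 SD, cut at about 14% in these data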;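 further: displacers lower polarization since freed probe rises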
DDE Tn7 FP ctr: counter-screen hit for Tn7 peptide-fibrin DD(E) binding disruption; shares compounds with Tn7 DDE FP; TRITC-Tn7 probe displacement, fluorescence polarization; inhibition, % at 8.3 µM; actives 3% (n = 460);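 active means inhibition above the cutoff, the mean of compounds lying between the control bounds plus 3 SD of those compounds, cut at about 17% in these data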
Tn6 DDE ctr: DD(E)-Tn6 binding inhibition, counter-screen; actives 2% (n = 680); inhibition, % at 8.3 µM; shares compounds with Tn6 DDE FP; Fibrin DD(E), TRITC-Tn6 fluorescence polarization displacement; 0% = median of compound wells, not DMSO;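 active means inhibition above the mean of test compounds lying between the control limits plus 3 SD of those, cut at about 14% in these data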
DDE Tn6 confirm: confirmation of inhibitors of Tn6 binding to human fibrin DD(E); shares compounds with Tn6 DDE FP; FP displacement of TRITC-Tn6 peptide from DD(E); 0% = per-plate median of test wells; inhibition, % at 8.3 µM; actives 10% (n = 680);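 active means inhibition above the mean of compounds lying within the control limits plus 3 SD, cut at about 16% in these data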
Each line names hits and unclear results; the compound was inactive in the other large screens (follow-up assays come after a bar, where shown).

COc1cc(C)c2sc3ccccc3c(=O)c2c1NCCN(C)C	H9c2 TAG inh 70 | H9c2 TAG conf 64
Cc1ccc(C(=O)Nc2nc(-c3ccccn3)cs2)o1	none
CCOC(=O)C1(Cc2ccccc2)CCN(Cc2ccccc2OC)CC1	none (no result: MT1-MMP act inh, DAGLB inhibitor, H9c2 protect, H9c2 TAG inh)
O=C1c2ccccc2C(=O)N1CCCc1cn(C[C@H]2CC[C@H](Cn3cc(CCCN4C(=O)c5ccccc5C4=O)nn3)O2)nn1	none
Cc1cc(C)c(S(=O)(=O)/N=C2\C=C(NS(=O)(=O)c3ccccc3)C(=O)c3ccccc32)c(C)c1	MT1-MMP act inh 41 (no result: H9c2 TAG inh) | MT1-MMP act val inactive
CCOCCC(=O)Nc1ccc2c(c1)c(=O)n(C)n2C/C=C/c1ccccc1	H9c2 TAG inh 53.4 (no result: DAGLB inhibitor) | H9c2 TAG conf 49.3
CCCCOc1ccc(C(=O)NC2CCCCN(Cc3cccc(Cl)c3)C2=O)cc1 (centres undefined)	none (no result: MT1-MMP act inh, DAGLB inhibitor, H9c2 protect, H9c2 TAG inh)
CCCCCC(/C=N/Nc1ccc(S(=O)(=O)N2CCOCC2)cc1[N+](=O)[O-])=C\c1ccccc1	H9c2 TAG inh 59 | H9c2 TAG conf 63
COc1ccc(NC(=O)c2nc(C)c(C3(C)CC(c4ccccc4)=NO3)s2)cc1 (centres undefined)	H9c2 TAG inh 76 | H9c2 TAG conf 94
C=CCn1c(SCC(=O)c2ccc(O)c(O)c2)nnc1-c1cccc(C)c1	none (no result: H9c2 TAG inh)
O=C(Nc1nc(-c2ccccn2)cs1)Nc1ccc(F)cc1F	none (no result: H9c2 TAG inh)
COc1cccc(C2C3=C(CC(C)(C)CC3=O)Nc3cc4c(cc32)OCO4)c1 (centres undefined)	none (no result: H9c2 TAG inh)
CCOc1cc(C(=O)OC(C)C(=O)Nc2ccc(S(N)(=O)=O)cc2)ccc1OCC(=O)N1CCOCC1 (centres undefined)	none
C[C@@H]1OC(C2CCCCC2)N(C)[C@H]2C[C@H]3c4[nH]c5cccc(-c6ccccc6)c5c4CCN3C[C@@H]12 (some centres undefined)	none (no result: MT1-MMP act inh, DAGLB inhibitor, H9c2 protect, H9c2 TAG inh)
COc1ccccc1NC(=O)N1CCC(c2nc3cc(C)c(C)cc3[nH]2)CC1	H9c2 TAG inh 51 | H9c2 TAG conf 45
CCOc1ccc(CCNC(=O)c2cc3sc(Cl)cc3n2C)cc1OCC	Tn6 DDE FP 34, H9c2 TAG inh 60 | H9c2 TAG conf 41 | Tn6 DDE ctr inactive | DDE Tn6 confirm inactive
O=C(Nc1ccccc1)c1nc[nH]c1C(=O)NCCCCCCNC(=O)c1[nH]cnc1C(=O)Nc1ccccc1	H9c2 protect 97, H9c2 TAG inh 65 | H9c2 TAG conf 73
O=C(Nc1cccc(-c2csc(Nc3ccc(Cl)cc3)n2)c1)c1cc([N+](=O)[O-])cc(C(F)(F)F)c1	H9c2 TAG inh 55.9 | H9c2 TAG conf 50.4
CCOC(=O)[C@@H]1CSCCS(=O)(=O)N1Cc1ccc(C(F)(F)F)cc1	none (no result: MT1-MMP act inh, DAGLB inhibitor, H9c2 protect, H9c2 TAG inh)
CC(=O)Nc1ccc(SC[C@H](CC(C)C)N2CCN(CC(C)C)CCC2=O)cc1	H9c2 TAG inh 67.5 | H9c2 TAG conf inactive
Cc1ccc(Cn2cc(/C=N/NC(=O)Cc3nnc(NC(=O)c4ccc(C)cc4)s3)c3ccccc32)cc1	H9c2 TAG inh 52 | H9c2 TAG conf 128
Cn1c(=O)c(=O)n(C)c2cc(S(=O)(=O)N3CCN(CCO)CC3)ccc21	none (no result: MT1-MMP act inh, DAGLB inhibitor, H9c2 protect, H9c2 TAG inh)
c1ccc(-c2nn(Cc3ncco3)c3ccccc23)cc1	none (no result: MT1-MMP act inh, DAGLB inhibitor, H9c2 protect, H9c2 TAG inh)
Nc1c(C(=O)Nc2ccccc2)c2nc3ccccc3nc2n1CCCN1CCOCC1	H9c2 TAG inh 83.1 | H9c2 TAG conf 86.0
Cc1ccsc1-c1nc(C(N)=O)c2[nH]c(=O)n(-c3ccc(Cl)cc3)c2n1	H9c2 TAG inh 56.6 | H9c2 TAG conf 41.5
O=C(Nc1cccc(-c2csc(Nc3ccccc3)n2)c1)c1cc([N+](=O)[O-])cc(C(F)(F)F)c1	none
COc1ccc(C(C(=O)NC(C)(C)C)N(Cc2ccco2)C(=O)CCC(=O)Nc2cc(C)on2)cc1 (centres undefined)	H9c2 TAG inh 56 | H9c2 TAG conf 46
Cc1nc(C(=O)Nc2ccccc2)sc1C1(C)CC(c2cccnc2)=NO1 (centres undefined)	none (no result: H9c2 TAG inh)
O=C(c1cnn2c1NC(c1ccc(Br)cc1)CC2C(F)(F)F)N1CCN(C23CC4CC(CC(C4)C2)C3)CC1 (centres undefined)	H9c2 TAG inh 54 | H9c2 TAG conf 55
O=C(Nc1ccc2oc(-c3cccnc3)nc2c1)c1cc2ccccc2o1	H9c2 TAG inh 51.9 | H9c2 TAG conf inactive
Cc1cc(C)cc(OC[C@@H](O)CN2CCC(C(O)(c3ccccc3)c3ccccc3)CC2)c1	none (no result: MT1-MMP act inh, DAGLB inhibitor, H9c2 protect, H9c2 TAG inh)
O=C(CSc1nc2ccc(Nc3nc(N4CCOCC4)nc(N4CCOCC4)n3)cc2s1)Nc1ccccc1F	Tn7 DDE FP 16, H9c2 TAG inh 73 | H9c2 TAG conf 78 | DDE Tn7 confirm inactive | DDE Tn7 FP ctr inactive
O=[N+]([O-])c1cccc(S(=O)(=O)N2CN(c3ccc(Br)cc3)c3nc4ccccc4nc32)c1	Tn7 DDE FP 17, H9c2 TAG inh 62 | H9c2 TAG conf 49 | DDE Tn7 confirm inactive | DDE Tn7 FP ctr inactive
O=C(Nc1cccc(-c2csc(Nc3ccc(Cl)cc3)n2)c1)c1cccc(C(F)(F)F)c1	H9c2 TAG inh 54.0 | H9c2 TAG conf 65.2

Source: PubChem BioAssay
